Results on 6 compounds are retold here after ChEMBL document CHEMBL4350958, “Rational Design of Short Peptide Variants by Using Kunitzin-RE, an Amphibian-Derived Bioactivity Peptide, for Acquired Potent Broad-Spectrum Antimicrobial and Improved Therapeutic Potential of Commensalism Coinfection of Pathogens” (J Med Chem, 2019).

Data set [1] has as its system Staphylococcus aureus. Put plainly: Antibacterial activity against Staphylococcus aureus ATCC 29213 assessed as ratio of MIC95 in presence of NaCl to in absence of NaCl. It counts as functional.
The test system of a further data set is Candida albicans. Put plainly: Antifungal activity against Candida albicans cgmcc2.2086 assessed as ratio of MIC95 in presence of NaCl to in absence of NaCl. It is filed as functional.
Data set [2] is described as follows: Conformational stability in 50% trifluoro-ethyl alcohol assessed as alpha-helical structural propensity at 35 uM by CD spectra analysis. It counts as physicochemical. In outline:
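CD spectra from 190 to 250 nm of peptide at 35 μM in 10 mM PBS, 30 mM SDS micelles or 50% TFE, recorded in a 1.0-mm quartz cell. Ellipticity was converted to mean residue ellipticity. Three independent scans, each averaged over more than 3 runs.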

Data set [3] concerns Pseudomonas aeruginosa. Kind of data set: Antibacterial activity against Pseudomonas aeruginosa ATCC 27853 at sub-MBC measured after 17 serial passages. It counts as functional, organism-based. A digest of the protocol:
(§1)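 P. aeruginosa ATCC 27853 passaged every 24 h by 100-fold dilution in MHB containing sub-MBC drug, for 30 passages. MBC was tested on the cells from each passage. Control cells were passaged in drug-free MHB. Run independently in triplicate with three biological replicates.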

Data set [4] deals with Salmonella enterica subsp. enterica serovar Pullorum. Kind of data set: Bactericidal activity against Salmonella pullorum ATCC 7913 incubated for 24 hrs followed by replating on agar plate and measured after overnight incubation. It counts as functional. A digest of the protocol:
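Mid-log bacteria diluted in MHB to (0.5–1) × 10^5 CFU/mL and mixed 1:1 with peptide serially diluted in 0.2% BSA. After 24 h at 37 °C, 50 μL of each mixture was plated on agar and incubated overnight. MBC taken as the lowest concentration killing >99.9% of cells. At least three independent experiments, each with three technical replicates.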

The test system of data set [5] is Pseudomonas aeruginosa. Put plainly: Antibacterial activity against Pseudomonas aeruginosa ATCC 27853 assessed as ratio of MBC after and before 30 serial passages at sub-MBC. It counts as functional. A digest of the protocol: as §1
Data set [6] concerns Staphylococcus aureus. Put plainly: Induction of morphological changes in Staphylococcus aureus ATCC 29213 assessed as hole formation at MBD measured after 1 hr by atomic force microscopic analysis. It is filed as functional, organism-based.
In data set [7] the test system is Escherichia coli. Kind of data set: Induction of outer membrane permeabilization in Escherichia coli ATCC 25922 at 64 uM by NPN-dye based assay relative to control. In outline: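 Mid-log E. coli ATCC 25922 (OD600 0.2) incubated 30 min with NPN (10 μM) in 5 mM HEPES pH 7.4 with 5 mM glucose, then mixed 1:1 with peptide (1–64 μM). Fluorescence (ex 350/em 420 nm) recorded until it plateaued. Percent NPN uptake calculated relative to no peptide and to 10 μg/mL polymyxin B. Three independent experiments, triplicates.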

In data set [8] the test system is Pseudomonas aeruginosa. Kind of data set: Antibacterial activity against Pseudomonas aeruginosa ATCC 27853 at sub-MBC measured after 30 serial passages. It counts as functional, organism-based. A digest of the protocol:
as §1

A further data set has as its system Lipid bilayer. Kind of data set: Induction of membrane disruption in PG/CL/PE large unilamellar vesicles assessed as calcein-entrapped liposome leakage at 8 uM after 15 mins by spectrofluorophotometric assay relative to control. In outline: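 Calcein (70 mM)-loaded LUVs of PG/CL/PE (2:1:7 w/w/w, E. coli membrane mimic), made by freeze-thaw and 100-nm extrusion, free dye removed on Sephadex G-50. LUVs (100 μM) exposed to peptide (1–64 μM) for 15 min. Leakage read at ex 490/em 520 nm: liposomes alone are background, Triton X-100 is 100%. Independent triplicates.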

Data set [9] relates to Staphylococcus aureus. Put plainly: Induction of morphological changes in Staphylococcus aureus ATCC 29213 assessed as cell content leakage at MBD measured after 1 hr by atomic force microscopic analysis. It is filed as functional, organism-based.
Data set [10] has as its system Staphylococcus aureus. Put plainly: Antibacterial activity against Staphylococcus aureus ATCC 29213 assessed as ratio of MIC95 in presence of CaCl2 to in absence of CaCl2. It counts as functional. A digest of the protocol:
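S. aureus ATCC 29213, mid-log, (0.5–1) × 10^5 CFU/mL final in MHB, with or without 2 mM CaCl2 (final). Peptide serially diluted in 0.2% BSA and mixed 1:1 with cells, 24 h at 37 °C. MIC is the lowest concentration inhibiting 95% of growth by A492. Three independent experiments, each with three technical replicates.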

For data set [11], the system named is Escherichia coli. Put plainly: Induction of morphological changes in Escherichia coli ATCC 25922 assessed as cell content leakage at MBD measured after 1 hr by transmission electron microscopic analysis. It is filed as functional, organism-based.
For data set [12], the system named is Escherichia coli. Put plainly: Drug uptake in plasma membrane of Escherichia coli ATCC 25922 at MBC measured after 30 mins using FITC-labeled compound by microscopic analysis. Conditions: in vivo, 0.5 h. It counts as ADME, organism-based. In outline: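 E. coli ATCC 25922 or S. aureus ATCC 29213 (OD600 0.2) incubated with FITC-labeled peptide at 1×MBC, 37 °C, 30 min. Cells washed, resuspended with PI (10 μg/mL) in PBS, smeared and imaged by superresolution microscopy using 488 and 535 nm filters for FITC and PI. Peptide-free cells served as controls. Three independent scans.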

Data set [13] has as its system Pseudomonas aeruginosa. Kind of data set: Antibacterial activity against melittin-resistant Pseudomonas aeruginosa ATCC 27853 measured after 24 hrs. It is filed as functional, organism-based.
In data set [14] the test system is Escherichia coli. Put plainly: Induction of cytoplasmic membrane […] in Escherichia coli ATCC 25922 assessed as increase in ONPG release at 1 to 64 uM measured at 6 mins interval for 120 mins by spectroscopically. It is filed as organism-based. A digest of the protocol:
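E. coli 25922 grown to mid-log in MHB with 2% lactose, then diluted to OD600 0.05 in 5 mM HEPES pH 7.4 with 20 mM glucose and 1.5 mM ONPG. Mixed with equal volume of peptide (1 to 64 μM) at 37 °C. OD420 read every 6 min for 0–120 min. Triplicate, three biological replicates.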

Data set [15] concerns Escherichia coli. Kind of data set: Induction of cytoplasmic membrane depolarization in Escherichia coli ATCC 25922 assessed as fluorescence intensity at 2 uM up to 3000 secs by DiSC3-5 dye-based fluorescence spectrophotometric method. A digest of the protocol: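 Mid-log E. coli ATCC 25922 (OD600 0.05) loaded with 0.4 μM DiSC3-5 and 100 mM K+ in 5 mM HEPES pH 7.4 with 20 mM glucose until fluorescence stabilized. Peptide added in a 1-cm cuvette and fluorescence (ex 622, em 670 nm) recorded 0–3000 s. Triplicate, three biological replicates.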

For a further data set, the system named is Lipopolysaccharide (LPS). Kind of data set: Displacement of BODIPY-TR-cadaverine from Escherichia coli O111:B4 LPS at 1 to 64 uM after 1 hr by spectrofluorophotometric method relative to control. A digest of the protocol:
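LPS from E. coli O111:B4 (50 μg/mL) preincubated 4 h with BODIPY-TR-cadaverine (5 μg/mL) in 50 mM Tris, pH 7.4. Mixed with equal volume of peptide (1-64 µM) and incubated 1 h at 37 °C, then fluorescence read. %ΔF = (Fobs−F0)/(F100−F0)×100, with 10 μg mL-1 polymyxin B defining F100. Three technical replicates per experiment.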

Active and inactive are the calls of the source. The rule behind the calls is not given here. Where a SMILES comes first, the peptide text is derived from it.

Turning to H-AARRILRWIFR-NH2, the results for the Ratio in the data set on Staphylococcus aureus [1] and in the data set with Candida albicans were 16 and 4, respectively. For the same compound, the Stability result in [2] is “Stable”.

Consider GENTAMICIN, for which the result with Pseudomonas aeruginosa [3] was inactive. This compound also had an MBC>99.9 in data set [4] of 2 µM. In addition, the Ratio with Pseudomonas aeruginosa [5] was found to be 32.

With H-AARIILRWRFR-NH2, the Ratio with Staphylococcus aureus [1], in the data set with Candida albicans and with Staphylococcus aureus [10] was 4 each time. Further, the result in the data set on Staphylococcus aureus [6], with Pseudomonas aeruginosa [8], in the data set with Staphylococcus aureus [9], in the data set on Escherichia coli [11] and in the data set on Pseudomonas aeruginosa [13] was Active. Moreover, the Activity in the data set on Escherichia coli [7] is 110%; in the data set with Lipid bilayer, above 40%. Besides, in the data set on Escherichia coli [12], the Drug uptake entry was “Active”.

For the compound `CC[C@H](C)[C@H](NC(=O)CN)C(=O)NCC(=O)N[C@@H](C)C(=O)N[C@H](C(=O)N[C@@H](CC(C)C)C(=O)N[C@@H](CCCCN)C(=O)N[C@H](C(=O)N[C@@H](CC(C)C)C(=O)N[C@H](C(=O)N[C@H](C(=O)NCC(=O)N[C@@H](CC(C)C)C(=O)N1CCC[C@H]1C(=O)N[C@@H](C)C(=O)N[C@@H](CC(C)C)C(=O)N[C@H](C(=O)N[C@@H](CO)C(=O)N[C@@H](Cc1c[nH]c2ccccc12)C(=O)N[C@H](C(=O)N[C@@H](CCCCN)C(=O)N[C@@H](CCCNC(=N)N)C(=O)N[C@@H](CCCCN)C(=O)N[C@@H](CCCNC(=N)N)C(=O)N[C@@H](CCC(N)=O)C(=O)N[C@@H](CCC(N)=O)C(N)=O)[C@@H](C)CC)[C@@H](C)CC)[C@@H](C)O)[C@@H](C)O)C(C)C)C(C)C` [MELITTIN], the result in the data set on Pseudomonas aeruginosa [3] was inactive. Besides, in the data set on Escherichia coli [14], the outcome was Active. Further, the Flu intensity in the data set with Escherichia coli [15] stood at 4000 a.u. This compound also yielded an Activity in the data set on Lipopolysaccharide (LPS) of 96%. Besides, in the data set on Pseudomonas aeruginosa [5], the Ratio amounted to 128.

In the case of `CC[C@H](C)[C@H](NC(=O)[C@H](CCCCN)NC(=O)[C@H](C)NC(=O)[C@H](C)N)C(=O)N[C@H](C(=O)N[C@@H](CC(C)C)C(=O)N[C@@H](CC(N)=O)C(=O)N1CCC[C@H]1C(=O)N[C@@H](CCCCN)C(=O)N[C@@H](Cc1ccccc1)C(=O)N[C@@H](CCCNC(=N)N)C(=O)N[C@@H](CS)C(=O)N[C@@H](CCCCN)C(=O)N[C@@H](C)C(=O)N[C@@H](C)C(=O)N[C@@H](Cc1ccccc1)C(=O)N[C@@H](CS)C(N)=O)[C@@H](C)CC` (H-AAKIILNPKFRCKAAFC-NH2), in the data set with Escherichia coli [14], the outcome was Active. For the same compound, the Activity in the data set on Escherichia coli [7] worked out at 35%; with Lipopolysaccharide (LPS), 72%.

POLYMYXIN B: the MBC>99.9 in data set [4] was found to be 1 µM.
